This note sets out measurements from ChEMBL document CHEMBL1122524, “Cyclopentenyluridine and cyclopentenylcytidine analogues as inhibitors of uridine-cytidine kinase” (J Med Chem, 1984).

Assay [1] deals with L1210. As to the kind of experiment: Compound was tested for its ability to inhibit L1210 cell growth after 72 hr at 1000 uM concentration. In kind it is functional. The note with it: Mus musculus, L1210, 72 h. In a few lines:
(§1)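 L1210 cells are grown as stationary suspension cultures in Fishers medium with 10% heat-inactivated horse serum. Drug exposure is continuous for 72 h. Cell number is counted with a Coulter counter. Percent inhibition is calculated against untreated control cultures.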

The subject of assay [2] is L1210. As to the kind of experiment: Compound was tested for its ability to inhibit L1210 cell growth after 72 hr at 100 uM concentration. In kind it is functional. The note with it: Mus musculus, L1210, 72 h. An outline of the steps: as §1
The test system of assay [3] is L1210. As to the kind of experiment: Compound was tested for its ability to inhibit L1210 cell growth after 72 hr at 0.03 uM concentration. In kind it is functional. The note with it: Mus musculus, L1210, 72 h. An outline of the steps:
as §1

Assay [4] deals with T1, Uridine-cytidine kinase 1 (Mus musculus) (UniProt P52623).
T1 sequence (whole entry): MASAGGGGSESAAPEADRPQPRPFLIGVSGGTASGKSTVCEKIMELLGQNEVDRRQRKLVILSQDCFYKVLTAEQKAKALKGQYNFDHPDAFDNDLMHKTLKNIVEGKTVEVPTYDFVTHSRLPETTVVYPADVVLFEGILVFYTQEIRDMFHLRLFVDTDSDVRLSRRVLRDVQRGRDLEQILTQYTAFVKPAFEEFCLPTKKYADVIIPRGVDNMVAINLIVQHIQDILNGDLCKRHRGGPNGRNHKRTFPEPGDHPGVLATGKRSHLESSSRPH
As to the kind of experiment: Inhibition of uridine kinase from L1210 cells was evaluated by measuring the retention of phosphorylated product on DE81 filter papers at 100 uM. The assay is classed as functional, cell-based.

Assay [5] deals with T1, Uridine-cytidine kinase 1 (Mus musculus). As to the kind of experiment: Inhibition of uridine kinase from L1210 cells was evaluated by measuring the retention of phosphorylated product on DE81 filter papers at 1000 uM. In kind it is functional, cell-based.
Assay [6] addresses T2, Uridine-cytidine kinase 1 (Mus musculus, UniProt P52623).
T2 sequence (P52623 whole entry): T1 sequence (whole entry)
The assay is described as follows: Binding affinity to uridine kinase from L1210. was determined from the dixon plot. In a few lines: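 Uridine kinase from L1210 cells. Uridine is used at 10, 40 and 200 μM, with inhibitor at 1, 0.5, 0.2 and 0.1 mM. Ki is taken from Dixon plots.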

The test system of assay [7] is L1210. As to the kind of experiment: Compound was tested for its ability to inhibit L1210 cell growth after 72 hr at 500 uM concentration. The assay is classed as functional. The note with it: Mus musculus, L1210, 72 h. An outline of the steps:
as §1

As to `Nc1ccn([C@@H]2C=C(CO)[C@@H](O)[C@H]2O)c(=O)n1`, 1000 µM produced 99% inhibition with L1210 [1]. In addition, testing at 100 µM in the assay with L1210 [2] gave an inhibition of 99%. Besides, the inhibition at 0.03 µM with L1210 [3] is 58%. In addition, the inhibition came to 57% in assay [4] and 89% in assay [5]. In addition, the affinity in assay [6], expressed as Ki, was 60 µM. In the assay with L1210 [7], testing at 500 µM gave an inhibition of 96%.

As to `O=c1ccn([C@@H]2C=C(CO)[C@@H](O)[C@H]2O)c(=O)[nH]1`, testing at 1000 µM in the assay on L1210 [1] gave an inhibition of 36%. This compound also had an inhibition at 100 µM with L1210 [2] of 2%. The results for the inhibition in assay [4] and in assay [5] were 35% and 78%, respectively. Further, in the assay on L1210 [7], at 500 µM the inhibition was 12%.

In general, inhibition refers to the change of the read-out against control, counted positive when it falls. Higher therefore signals strong suppression. A word on the Ki: it is the dissociation constant of the complex between target and ligand, obtained from inhibition or displacement. High values mean a looser hold on the target, low ones a stronger hold on the target.
